A selection: hits, their analogues and other compounds. The true share with any hit is near 4.5%.
OX1R antag-1: OX1R (HCRTR1) antagonists, primary screen, fluorescence, CHO/OX1R cells, Fluo-8 calcium, orexin A. Orexin/Hypocretin receptor type 1 (Homo sapiens), O43613. Fluo-8 calcium fluorescence. inhibition, % at 5 µM. 0.43% of 330,000 active;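 active = inhibition above its plate's threshold, mean inhibition of all tested compounds on the plate plus 3 SD, cut at about 37% in these data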
CHO parental Ca: ATP-evoked calcium signal inhibitors, parental CHO, primary screen, counter-screen for OX1R antagonist project, cell-based, fluorescence, Fluo-8 calcium dye; AID 463079, 2010; 0.63% of 330,000 active; inhibition, % at 5.6 µM; parental CHO-K1, ATP-induced calcium, Fluo-8 fluorescence;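 active = inhibition above that plate's mean sample inhibition plus 3 SD, cut at about 26% in these data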
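material = parental CHO cells | also added = ATP as calcium-mobilizing challenge | dosing = single point at 5.6 µM | detection = intracellular calcium via Fluo-8 no-wash fluorescent dye | read-out = % inhibition | benchmarks = low control ATP plus DMSO, high control DMSO only | repeats = one well per compound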
TAAR1 ag: human TAAR1 agonists, primary screen, Fluo-8 calcium fluorescence, CHO RD-HGA16 cells | Trace amine-associated receptor 1 (Homo sapiens), Q96RJ0 | vehicle wells 0%, saturating PEA agonist 100% | activation, % at 3 µM | 0.99% of 360,000 active;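 active = activation above the mean activation of all test compounds in the run plus 3 SD, cut at about 38% in these data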
Target sequence (Q96RJ0 whole entry, looked up): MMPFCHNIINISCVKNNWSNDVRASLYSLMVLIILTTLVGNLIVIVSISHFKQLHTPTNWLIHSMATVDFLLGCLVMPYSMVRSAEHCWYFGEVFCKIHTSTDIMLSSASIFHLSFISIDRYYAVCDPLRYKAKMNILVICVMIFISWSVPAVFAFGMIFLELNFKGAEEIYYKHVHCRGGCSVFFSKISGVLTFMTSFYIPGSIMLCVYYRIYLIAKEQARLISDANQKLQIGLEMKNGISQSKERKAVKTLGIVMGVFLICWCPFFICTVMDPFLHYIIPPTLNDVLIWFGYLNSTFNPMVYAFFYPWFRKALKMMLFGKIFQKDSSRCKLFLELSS
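Signal – calcium-sensitive Fluo-8 signal, excitation 470-495, emission 515-575 nm · System – RD-HGA16 (CHO) cells co-expressing Gα16 and hTAAR1 · Incubation – 17-24 h seeding, 75 min 37 °C dye, 30 min RT · Compound dosing – 3 µM single concentration · Repeats – no replicates (n 1)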
GPR7 antagonist: GPR7 receptor antagonists, primary screen, cell-based, fluorescence, single concentration. 1.1% of 290,000 active. inhibition, % at 4.4 µM. AID 1861, 2009. GPR7-expressing cells, fluorescence antagonist assay. Neuropeptides B/W receptor type 1 (Homo sapiens), P48145; in the data active = inhibition above about 16%, passing the limit was not always enough;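 note: cells stimulated with the agonist NPW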
Target sequence (P48145 whole entry, looked up): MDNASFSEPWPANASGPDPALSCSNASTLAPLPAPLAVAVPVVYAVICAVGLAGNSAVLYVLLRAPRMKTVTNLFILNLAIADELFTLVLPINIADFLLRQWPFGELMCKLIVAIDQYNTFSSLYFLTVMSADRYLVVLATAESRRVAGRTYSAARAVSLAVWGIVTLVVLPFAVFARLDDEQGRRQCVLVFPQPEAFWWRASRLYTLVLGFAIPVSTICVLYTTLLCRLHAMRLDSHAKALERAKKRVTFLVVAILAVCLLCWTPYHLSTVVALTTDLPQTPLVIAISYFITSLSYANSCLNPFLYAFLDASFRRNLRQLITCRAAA
OX1R antag-2: antagonists of human orexin 1 receptor (OX1R); AID 485270, 2010; OX1R-expressing cells, FRET antagonist read-out; Orexin/Hypocretin receptor type 1 (Homo sapiens), O43613; inhibition, % at 6.6 µM; 1.8% of 330,000 active; in the data active = inhibition mostly above about 38%, no sharp cut-off; inactive = mostly below about 40%
TAAR1 antag: human TAAR1 antagonists, primary screen, Fluo-8 calcium fluorescence, CHO RD-HGA16 cells; inhibition, % at 3 µM; antagonist; Trace amine-associated receptor 1 (Homo sapiens), Q96RJ0; 1.5% of 360,000 active;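 active = inhibition above a per-plate cutoff, the mean inhibition of test compounds on that plate plus 3 SD, cut at about 49% in these data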
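System: CHO RD-HGA16 cells bearing hTAAR1. Reagent: EC80 β-phenethylamine stimulus. Schedule: seeding 17-24 h prior, 75-min 37 °C, 30-min RT dye loading. Signal: Fluo-8 intracellular calcium dye fluorescence, real-time kinetic reads. Read-out: % inhibition from peak post-agonist over basal fluorescence ratio. Benchmarks: vehicle wells and EC80 agonist wells. Replicates: n of 1.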
Numbers stand for hits; – = inactive; · = no result shown.

SMILES	OX1R antag-1	CHO parental Ca	TAAR1 ag	GPR7 antagonist	OX1R antag-2	TAAR1 antag
O=C(NC(=S)NNC(=O)c1ccc(Cl)cc1Cl)c1cccnc1	–	–	–	–	–	–
COc1ccc(/C=N/Nc2nc(-c3ccc(C)cc3)c(NC(C)=O)s2)cc1OC	–	–	–	–	–	–
Cc1cc(S(=O)(=O)Nc2ccc(C(=O)NCC(c3ccco3)N3CCCCC3)cc2)ccc1F (stereo unspecified)	–	–	–	·	–	–
N#Cc1ccccc1NC(=O)COC(=O)CN1C(=O)C2CCCCC2C1=O (stereo unspecified)	–	–	–	·	–	–
O=C(/C=C/c1ccc(N2CCC(c3ccccc3)=N2)cc1)c1ccccc1	79	73	–	–	–	–
O=C1NC(=S)NC(=O)C1Nc1ccc(Cl)cc1	·	·	–	·	·	–
O=c1ccc2c([nH]1)CCCCCCCCCC2	–	–	–	–	–	–
Cc1ccc(C)c(NC(=S)NNc2ccc(F)cc2F)c1	83	71	–	–	–	–
O=C(Nc1ccc2c(c1)OCCO2)C1CCCN1S(=O)(=O)c1cccc2cccnc12 (stereo unspecified)	–	–	–	–	–	–
COc1ccccc1NC(=O)c1nn(-c2ccc(Cl)cc2)ccc1=O	–	–	–	–	–	–
COc1ccccc1OCC(=O)Nc1ccc(-c2nnc(-c3ccco3)o2)cc1	–	–	–	–	64.2	–
CC(=O)Nc1ccc(C=NN=C2c3ccccc3-c3ccccc32)cc1	·	·	–	·	·	–
O=C(N/N=C/C=C/c1ccccc1)c1ccncc1	–	–	–	–	–	–
Cn1c2ccccc2c2cc(/C=N/NC(=O)c3cc(O)cc(O)c3)ccc21	–	–	–	–	73.8	–
COc1ccc(CCC(=O)OCC(=O)Nc2sccc2C(N)=O)cc1OC	46.2	46.7	–	·	36.3	–
COCCn1cnnc1SCC(=O)Nc1cccc(S(=O)(=O)N2CCCCCC2)c1	–	–	–	20.0	–	–
COc1ccc(CN(CCC(c2ccc(F)cc2)C2CCOC(C)(C)C2)C(=O)c2ccco2)cc1 (stereo unspecified)	–	–	–	–	–	63.8
Cc1ccc(-c2c(C(=O)N(C)Cc3ccccc3)oc(=O)c3ccccc23)cc1	–	–	–	19	–	–
CCCn1nc(NS(=O)(=O)c2cccc3nonc23)c2cc3cccc(C)c3nc21	–	–	–	–	52	–
CC(=O)Nc1cc(-c2ccccc2)cn2c(-c3ccc(F)cc3)cnc12	·	·	–	·	·	49
CC1CCCN(C(=O)c2ccc([N+](=O)[O-])o2)C1 (stereo unspecified)	–	–	–	–	–	–
COc1ccc(/C=C(\NC(=O)c2ccco2)C(=O)NCCc2nc3ccccc3[nH]2)cc1	–	–	–	–	46	–
NC(=O)c1ccsc1NC(=O)c1ccc([N+](=O)[O-])o1	–	–	–	·	33.7	–
C=CCNc1ncnc2c1ncn2[C@H]1CN(CCc2ccccc2)C[C@@H](CO)O1	·	·	38	·	·	–
CCN=C1SC(C(=O)Nc2cc(Cl)cc(Cl)c2)CC(=O)N1CC (stereo unspecified)	–	–	–	–	–	–
SMILES	OX1R antag-1	CHO parental Ca	TAAR1 ag	GPR7 antagonist	OX1R antag-2	TAAR1 antag
O=C(COc1ccc(S(=O)(=O)N2CCOCC2)cc1)Nc1ccccc1Cl	–	–	–	–	–	–
CC1C(=O)N(Cc2cn(CCC3OCCCO3)nn2)CCS(=O)(=O)N1Cc1ccc(-c2ccc(F)cc2)cc1 (stereo unspecified)	·	·	–	·	·	–
COc1cccc(/C=N/Nc2nnc(C)n2N)c1OCc1ccccc1Cl	–	–	–	–	67	–
c1ccc(CNc2ncnc3sccc23)cc1	–	–	–	–	–	–
O=C(Nc1nnc(CSCc2ccccc2F)s1)c1cccc([N+](=O)[O-])c1	–	–	–	–	43	–
Cc1cccc(C(=O)Nc2oc(-c3ccccc3)cc2C#N)c1	–	–	–	–	–	48.9
Cc1nn(C)c(C)c1NC(=O)Nc1ccc(Cl)c(Cl)c1	–	44	–	–	–	–
COc1ccc(CCC(=O)OCC(=O)Nc2sccc2C(N)=O)cc1	54.6	33.0	–	·	–	–
COc1cccc(/C=N/NC(=O)CNC(=O)C(c2ccccc2)c2ccccc2)c1O	–	–	–	–	–	–
COC(=O)c1ccc(CSc2nnc(NC(C)C)s2)o1	–	–	–	–	–	–
Oc1c(Br)cc(Br)cc1C=Nc1cccc2ncccc12	–	–	–	·	54	–
CN1c2ccsc2/C(=N/Nc2ccc(F)cc2)CS1(=O)=O	–	–	44	–	–	–
OC(COCc1ccccc1)Cn1cnc2ccccc21 (stereo unspecified)	–	–	–	–	–	–
Cc1ccc(OCC(=O)NNC(=O)c2cc3ccccc3o2)cc1C	–	49	–	–	–	–
N#CC(c1ccc(F)cc1)c1ccc(C(=O)c2ccc(F)cc2)cc1 (stereo unspecified)	–	–	–	–	–	56.0
Cc1cccn2c(=O)c3cc(C(=O)NCCc4ccccc4)c(=N)n(CCCn4ccnc4)c3nc12	–	–	–	–	58.7	–
CCn1c2ccccc2c2cc(NC(=O)CSc3nnc(-c4ccc(OC)c(OC)c4)n3N)ccc21	–	–	–	–	73.9	–
Cc1nnc(SCC(=O)c2ccc(Cl)cc2)n(N)c1=O	–	–	–	–	50.4	–
Nc1[nH]c(C(=O)c2ccc(Cl)cc2)c(-c2ccc(Br)cc2)c1C(=O)c1c[nH]c2ccc(F)cc12	·	·	–	·	·	–
Fc1ccc(-c2csc(NC(=S)Nc3ccccc3)n2)cc1	–	–	–	–	–	–
COc1ccccc1N1CCN(c2ccc3c(c2)S(=O)(=O)c2cccc(C(=O)NCC4CC4)c2C3=O)CC1	·	·	–	·	·	54

Screens from PubChem BioAssay.
